{"source": "ChEMBL document CHEMBL3862016", "about": "(Bioorg Med Chem Lett, 2016)", "key": {"Histone deacetylase 3": {"target": "Histone deacetylase 3 (Homo sapiens, UniProt O15379)", "sequence (O15379 whole entry)": "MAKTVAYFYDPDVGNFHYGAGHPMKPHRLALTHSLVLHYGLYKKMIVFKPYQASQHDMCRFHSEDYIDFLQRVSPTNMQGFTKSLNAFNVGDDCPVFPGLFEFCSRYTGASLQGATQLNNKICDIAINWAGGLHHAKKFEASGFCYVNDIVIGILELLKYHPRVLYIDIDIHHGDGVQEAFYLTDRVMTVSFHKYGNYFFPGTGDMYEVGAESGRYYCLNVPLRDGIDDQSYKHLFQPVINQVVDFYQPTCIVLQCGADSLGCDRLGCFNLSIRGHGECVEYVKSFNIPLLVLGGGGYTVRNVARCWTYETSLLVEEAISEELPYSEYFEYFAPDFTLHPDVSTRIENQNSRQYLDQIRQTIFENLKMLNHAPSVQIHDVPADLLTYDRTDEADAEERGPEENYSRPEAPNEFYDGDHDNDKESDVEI", "test": "Inhibition of HDAC3 (unknown origin) assessed as inhibition of fluorogenic peptide deacetylation"}, "[1]": {"test": "Clearance in mouse at 2 mg/kg, iv by HPLC-MS analysis", "type": "ADME, organism-based", "conditions": "in vivo", "summary_of_the_method": "(§1)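 Mice dosed iv at 2 mg/kg, or ip or sc at 10 mg/kg. Plasma concentration–time profiles were obtained by sparse sampling with N = 3 per time-point. Parameters (Cmax, Tmax, AUClast, terminal t1/2, CL, Vz, bioavailability) were derived by noncompartmental analysis.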"}, "[2]": {"test": "Cmax in mouse at 2 mg/kg, iv by HPLC-MS analysis", "type": "ADME, organism-based", "design": "dose 2 mg/kg, route intravenous", "conditions": "in vivo", "summary_of_the_method": "as §1"}, "Histone deacetylase 1": {"target": "Histone deacetylase 1 (Homo sapiens, UniProt Q13547)", "sequence (Q13547 whole entry)": "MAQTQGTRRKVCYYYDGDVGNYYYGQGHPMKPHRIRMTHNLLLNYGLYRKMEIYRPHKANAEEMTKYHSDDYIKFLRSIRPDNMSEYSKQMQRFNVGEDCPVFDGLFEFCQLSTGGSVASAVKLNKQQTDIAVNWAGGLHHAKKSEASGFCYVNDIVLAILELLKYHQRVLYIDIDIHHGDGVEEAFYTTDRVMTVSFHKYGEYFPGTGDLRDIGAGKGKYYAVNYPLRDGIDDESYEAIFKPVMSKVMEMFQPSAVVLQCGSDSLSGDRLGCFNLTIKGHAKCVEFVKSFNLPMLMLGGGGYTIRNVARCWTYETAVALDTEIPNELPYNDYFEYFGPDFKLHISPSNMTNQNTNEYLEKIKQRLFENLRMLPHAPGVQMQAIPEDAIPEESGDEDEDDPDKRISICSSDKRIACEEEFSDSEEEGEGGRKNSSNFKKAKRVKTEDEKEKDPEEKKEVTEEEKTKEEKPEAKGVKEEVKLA", "test": "Inhibition of HDAC1 (unknown origin) assessed as inhibition of fluorogenic peptide deacetylation"}, "[3]": {"test": "Terminal half life in mouse at 10 mg/kg, sc by HPLC-MS analysis", "type": "ADME, organism-based", "conditions": "in vivo, read-out: beta t1/2 (converted)", "summary_of_the_method": "as §1"}, "[4]": {"test": "Tmax in mouse at 10 mg/kg, ip by HPLC-MS analysis", "type": "ADME, organism-based", "conditions": "in vivo", "summary_of_the_method": "as §1"}, "UGT [5]": {"tested_on": "UGT", "test": "Metabolic stability in mouse liver microsomes assessed as UGT-mediated glucuronidation of compound by measuring parent compound remaining at 5 uM after 30 mins in presence of UDPGA by LC-MS/MS analysis", "type": "ADME", "conditions": "read-out: Stability"}, "[6]": {"test": "Cmax in mouse at 10 mg/kg, sc by HPLC-MS analysis", "type": "ADME, organism-based", "design": "dose 10 mg/kg, route subcutaneous", "conditions": "in vivo", "summary_of_the_method": "as §1"}, "UGT [7]": {"tested_on": "UGT", "test": "Metabolic stability in human liver microsomes assessed as UGT-mediated glucuronidation of compound by measuring parent compound remaining at 5 uM after 30 mins in presence of UDPGA by LC-MS/MS analysis", "type": "ADME", "conditions": "read-out: Stability"}, "[8]": {"test": "Tmax in mouse at 2 mg/kg, iv by HPLC-MS analysis", "type": "ADME, organism-based", "conditions": "in vivo", "summary_of_the_method": "as §1"}, "[9]": {"test": "Cmax in mouse at 10 mg/kg, ip by HPLC-MS analysis", "type": "ADME, organism-based", "design": "dose 10 mg/kg, route intraperitoneal", "conditions": "in vivo", "summary_of_the_method": "as §1"}, "Androgen receptor": {"target": "T1, Androgen receptor (Homo sapiens, UniProt P10275)", "T1 sequence (P10275 whole entry)": "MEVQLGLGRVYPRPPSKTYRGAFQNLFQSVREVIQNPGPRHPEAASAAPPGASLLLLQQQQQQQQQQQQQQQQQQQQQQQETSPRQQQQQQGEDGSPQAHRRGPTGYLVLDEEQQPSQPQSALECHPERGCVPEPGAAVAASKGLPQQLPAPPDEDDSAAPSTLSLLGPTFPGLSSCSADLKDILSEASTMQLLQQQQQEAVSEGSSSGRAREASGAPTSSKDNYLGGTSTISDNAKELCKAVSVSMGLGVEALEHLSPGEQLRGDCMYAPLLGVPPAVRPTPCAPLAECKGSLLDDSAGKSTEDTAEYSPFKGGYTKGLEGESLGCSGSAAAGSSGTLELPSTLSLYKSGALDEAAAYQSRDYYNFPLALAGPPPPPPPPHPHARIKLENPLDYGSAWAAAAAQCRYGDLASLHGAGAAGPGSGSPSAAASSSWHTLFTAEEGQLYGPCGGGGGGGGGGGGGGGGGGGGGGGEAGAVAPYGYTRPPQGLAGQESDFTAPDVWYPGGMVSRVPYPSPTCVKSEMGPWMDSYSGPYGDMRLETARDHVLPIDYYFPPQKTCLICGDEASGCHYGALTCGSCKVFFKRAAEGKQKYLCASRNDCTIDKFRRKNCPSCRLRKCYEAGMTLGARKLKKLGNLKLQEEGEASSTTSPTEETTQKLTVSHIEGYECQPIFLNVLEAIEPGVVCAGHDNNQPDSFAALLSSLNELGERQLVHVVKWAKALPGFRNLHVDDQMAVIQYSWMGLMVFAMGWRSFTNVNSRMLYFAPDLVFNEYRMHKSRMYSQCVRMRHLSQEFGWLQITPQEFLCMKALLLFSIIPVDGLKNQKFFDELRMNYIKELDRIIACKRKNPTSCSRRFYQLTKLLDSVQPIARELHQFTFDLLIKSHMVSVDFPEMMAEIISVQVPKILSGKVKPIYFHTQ", "test": "Displacement of [3H]mibolerone from androgen receptor (unknown origin) in membranes after 24 hrs by HAP adsorption assay"}, "[10]": {"test": "Bioavailability in mouse at 10 mg/kg, ip by HPLC-MS analysis", "type": "ADME, organism-based", "conditions": "in vivo", "summary_of_the_method": "as §1"}, "[11]": {"target": "T2, Protein deacetylase HDAC6 (Homo sapiens, UniProt Q9UBN7)", "T2 sequence (Q9UBN7 whole entry)": "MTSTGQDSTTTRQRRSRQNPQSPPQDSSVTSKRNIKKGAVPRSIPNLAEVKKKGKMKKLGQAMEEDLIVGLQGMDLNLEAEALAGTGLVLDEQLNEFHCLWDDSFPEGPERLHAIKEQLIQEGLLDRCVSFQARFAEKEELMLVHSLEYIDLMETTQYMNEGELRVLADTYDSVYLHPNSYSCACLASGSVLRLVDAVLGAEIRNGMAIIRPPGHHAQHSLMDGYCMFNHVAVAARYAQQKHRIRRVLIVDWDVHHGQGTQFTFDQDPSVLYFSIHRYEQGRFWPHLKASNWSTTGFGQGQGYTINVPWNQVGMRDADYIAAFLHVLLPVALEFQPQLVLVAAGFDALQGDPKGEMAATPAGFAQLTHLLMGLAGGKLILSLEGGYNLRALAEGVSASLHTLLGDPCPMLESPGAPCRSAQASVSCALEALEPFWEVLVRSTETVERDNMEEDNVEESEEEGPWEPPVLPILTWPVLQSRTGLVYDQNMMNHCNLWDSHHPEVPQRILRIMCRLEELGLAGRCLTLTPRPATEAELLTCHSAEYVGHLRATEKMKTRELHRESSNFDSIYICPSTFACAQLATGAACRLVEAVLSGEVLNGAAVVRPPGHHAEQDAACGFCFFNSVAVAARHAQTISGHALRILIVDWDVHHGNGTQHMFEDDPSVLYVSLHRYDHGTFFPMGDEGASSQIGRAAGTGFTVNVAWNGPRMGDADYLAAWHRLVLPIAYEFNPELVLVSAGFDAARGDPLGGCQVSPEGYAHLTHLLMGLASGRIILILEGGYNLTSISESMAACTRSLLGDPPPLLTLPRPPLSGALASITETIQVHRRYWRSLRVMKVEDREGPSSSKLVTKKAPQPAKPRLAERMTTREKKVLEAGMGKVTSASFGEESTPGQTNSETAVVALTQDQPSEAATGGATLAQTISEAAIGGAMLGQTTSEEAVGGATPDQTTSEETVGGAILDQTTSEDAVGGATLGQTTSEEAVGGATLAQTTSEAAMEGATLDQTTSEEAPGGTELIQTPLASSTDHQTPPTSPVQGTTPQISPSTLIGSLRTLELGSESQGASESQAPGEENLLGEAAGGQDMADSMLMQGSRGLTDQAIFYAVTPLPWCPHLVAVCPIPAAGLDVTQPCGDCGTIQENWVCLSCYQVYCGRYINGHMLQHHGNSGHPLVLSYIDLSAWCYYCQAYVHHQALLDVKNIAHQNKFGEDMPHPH", "test": "Inhibition of HDAC6 (unknown origin) assessed as inhibition of fluorogenic peptide deacetylation"}, "[12]": {"test": "Metabolic stability in mouse liver microsomes assessed as compound remaining at 1 uM measured after 30 mins in presence of NADPH by LC-MS/MS analysis", "type": "ADME", "conditions": "read-out: Stability"}, "Histone deacetylase 2": {"target": "Histone deacetylase 2 (Homo sapiens, UniProt Q92769)", "sequence (Q92769 whole entry)": "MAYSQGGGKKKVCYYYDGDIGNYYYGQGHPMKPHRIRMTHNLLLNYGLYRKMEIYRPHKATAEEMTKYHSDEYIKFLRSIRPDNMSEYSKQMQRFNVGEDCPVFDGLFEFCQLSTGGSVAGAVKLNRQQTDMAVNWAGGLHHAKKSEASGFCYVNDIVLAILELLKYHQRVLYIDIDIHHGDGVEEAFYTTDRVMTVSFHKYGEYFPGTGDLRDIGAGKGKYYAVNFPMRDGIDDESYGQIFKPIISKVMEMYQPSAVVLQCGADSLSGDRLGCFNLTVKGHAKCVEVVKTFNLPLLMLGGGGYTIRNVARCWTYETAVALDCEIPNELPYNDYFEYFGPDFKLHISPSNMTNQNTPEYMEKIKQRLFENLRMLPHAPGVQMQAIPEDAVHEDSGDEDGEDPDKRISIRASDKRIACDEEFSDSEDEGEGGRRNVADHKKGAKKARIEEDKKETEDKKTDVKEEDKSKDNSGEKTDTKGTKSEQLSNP", "test": "Inhibition of HDAC2 (unknown origin) assessed as inhibition of fluorogenic peptide deacetylation"}, "[13]": {"test": "Terminal half life in mouse at 2 mg/kg, iv by HPLC-MS analysis", "type": "ADME, organism-based", "conditions": "in vivo, read-out: beta t1/2 (converted)", "summary_of_the_method": "as §1"}, "[14]": {"test": "AUClast in mouse at 10 mg/kg, ip by HPLC-MS analysis", "type": "ADME, organism-based", "design": "dose 10 mg/kg, time 0 - last, route intraperitoneal", "conditions": "in vivo", "summary_of_the_method": "as §1"}, "[15]": {"test": "Tmax in mouse at 10 mg/kg, sc by HPLC-MS analysis", "type": "ADME, organism-based", "conditions": "in vivo", "summary_of_the_method": "as §1"}, "[16]": {"test": "Bioavailability in mouse at 10 mg/kg, sc by HPLC-MS analysis", "type": "ADME, organism-based", "conditions": "in vivo", "summary_of_the_method": "as §1"}, "[17]": {"test": "Terminal half life in mouse at 10 mg/kg, ip by HPLC-MS analysis", "type": "ADME, organism-based", "conditions": "in vivo, read-out: beta t1/2 (converted)", "summary_of_the_method": "as §1"}, "[18]": {"test": "AUClast in mouse at 10 mg/kg, sc by HPLC-MS analysis", "type": "ADME, organism-based", "design": "dose 10 mg/kg, time 0 - last, route subcutaneous", "conditions": "in vivo", "summary_of_the_method": "as §1"}, "[19]": {"test": "Apparent volume of distribution in mouse at 2 mg/kg, iv by HPLC-MS analysis", "type": "ADME, organism-based", "conditions": "in vivo, read-out: Vz", "summary_of_the_method": "as §1"}, "[20]": {"test": "Metabolic stability in human liver microsomes assessed as compound remaining at 1 uM measured after 30 mins in presence of NADPH by LC-MS/MS analysis", "type": "ADME", "conditions": "read-out: Stability"}, "[21]": {"test": "AUClast in mouse at 2 mg/kg, iv by HPLC-MS analysis", "type": "ADME, organism-based", "design": "dose 2 mg/kg, route intravenous, time 0 - last", "conditions": "in vivo", "summary_of_the_method": "as §1"}}, "note": "pIC50: −log10 of the molar value.", "data": [{"smiles": "CC1(C)C(=O)N(c2ccc(C#N)c(C(F)(F)F)c2)C(=S)N1c1ccc(C(=O)NCCCCCC(=O)NO)c(F)c1", "values": [{"measurement": "pIC50", "setting": "Histone deacetylase 3", "value": 5.74}, {"measurement": "clearance", "setting": "[1]", "value": 278, "unit": "mL/min/kg"}, {"measurement": "Cmax", "setting": "[2]", "value": 706, "unit": "nM"}, {"measurement": "pIC50", "setting": "Histone deacetylase 1", "value": 5.54}, {"measurement": "half-life", "setting": "[3]", "value": 205, "unit": "min"}, {"measurement": "Tmax", "setting": "[4]", "value": 60, "unit": "min"}, {"measurement": "remaining at 0.5 h, 5 µM", "setting": "UGT [5]", "value": 46.1, "unit": "%"}, {"measurement": "Cmax", "setting": "[6]", "value": 269, "unit": "nM"}, {"measurement": "remaining at 0.5 h, 5 µM", "setting": "UGT [7]", "value": 97.6, "unit": "%"}, {"measurement": "Tmax", "setting": "[8]", "value": 4.98, "unit": "min"}, {"measurement": "Cmax", "setting": "[9]", "value": 419, "unit": "nM"}, {"measurement": "pIC50", "setting": "Androgen receptor", "value": "> 7.52"}, {"measurement": "bioavailability", "setting": "[10]", "value": 82.1, "unit": "%"}, {"measurement": "pIC50", "setting": "[11]", "value": 7.44}, {"measurement": "remaining at 0.5 h, 1 µM", "setting": "[12]", "value": 21.9, "unit": "%"}, {"measurement": "pIC50", "setting": "Histone deacetylase 2", "value": 5.65}, {"measurement": "half-life", "setting": "[13]", "value": 25.6, "unit": "min"}, {"measurement": "AUC(0-t)", "setting": "[14]", "value": 0.846, "unit": "µM·h"}, {"measurement": "Tmax", "setting": "[15]", "value": 30, "unit": "min"}, {"measurement": "bioavailability", "setting": "[16]", "value": 100, "unit": "%"}, {"measurement": "half-life", "setting": "[17]", "value": 660, "unit": "min"}, {"measurement": "AUC(0-t)", "setting": "[18]", "value": 1.03, "unit": "µM·h"}, {"measurement": "Vd", "setting": "[19]", "value": 10.3, "unit": "L/kg"}, {"measurement": "remaining at 0.5 h, 1 µM", "setting": "[20]", "value": 29.1, "unit": "%"}, {"measurement": "AUC(0-t)", "setting": "[21]", "value": 0.206, "unit": "µM·h"}]}]}
